NR2E3 ag-1: agonists of human nuclear receptor NR2E3; 320,000 tested, 0.12% active; inhibition of corepressor binding, % at 4.78 µM; GST-NR2E3/biotin-RetCOR TR-FRET, 1536-well;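 active means percent inhibition above the cutoff of mean plus 3 SD of all tested compounds, set per screening campaign, cut at about 20% in these data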
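Material: NR2E3–RetCOR corepressor complex / Amount: 1.35 nM GST-NR2E3 / Medium: Tris pH 7.5 / Compound: single nominal compound dose of 4.8 µM / Incubation: 5 h at 4 °C / Technique: TR-FRET, Eu(K)-anti-GST donor, streptavidin-D2 acceptor, ex 340, em 617/671 nm / Read-out basis: percent loss of FRET ratio relative to control wells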
NR2E3 ag-2: agonists of human NR2E3 nuclear receptor | 360,000 tested, 0.35% active | Q9Y5X4 | inhibition of corepressor binding, % at 3.98 µM | CHO-S Gal4-NCOR/VP16-NR2E3 two-hybrid, luciferase | AID 602229;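 active means inhibition above the mean of all tested compounds plus 3 SD, cut at about 70% in these data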;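 further: higher means lower luciferase signal from less NR2E3 corepressor binding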
Rev-erbA mod: modulates human Rev-erb alpha binding to DNA; P20393; Rev-erbα–FITC-DNA binding, fluorescence polarization, 90 min; activity, % at 10 µM; 370,000 tested, 0.79% active; AID 1259318;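 active means activity above about 14%, limit read from the data; passing the limit was not always enough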
Target sequence (P20393 whole entry, looked up): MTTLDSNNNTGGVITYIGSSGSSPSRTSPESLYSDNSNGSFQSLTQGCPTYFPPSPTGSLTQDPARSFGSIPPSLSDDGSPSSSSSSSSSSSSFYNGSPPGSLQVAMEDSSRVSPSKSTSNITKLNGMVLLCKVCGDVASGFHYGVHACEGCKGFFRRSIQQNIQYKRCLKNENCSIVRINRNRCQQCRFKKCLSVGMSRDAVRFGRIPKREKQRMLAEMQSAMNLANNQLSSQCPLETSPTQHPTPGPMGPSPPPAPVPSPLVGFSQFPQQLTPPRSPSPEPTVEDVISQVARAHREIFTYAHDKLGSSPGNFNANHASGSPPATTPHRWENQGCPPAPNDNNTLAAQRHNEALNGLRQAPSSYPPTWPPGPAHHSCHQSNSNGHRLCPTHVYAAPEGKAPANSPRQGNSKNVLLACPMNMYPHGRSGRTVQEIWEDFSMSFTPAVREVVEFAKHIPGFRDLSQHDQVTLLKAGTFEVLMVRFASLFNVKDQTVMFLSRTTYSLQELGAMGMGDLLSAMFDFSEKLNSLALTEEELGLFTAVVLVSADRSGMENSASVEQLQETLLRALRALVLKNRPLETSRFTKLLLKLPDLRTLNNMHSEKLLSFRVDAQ
PG9 Ab binder: PG9 antibody binding by small molecule. TR-FRET gp120-PG9 antibody binding. inhibition, % at 6.7 µM. 360,000 tested, 0.43% active. AID 624416; in the data active means inhibition above about 8.5%
rCAG binder: molecules binding r(CAG) RNA repeats. r(CAG) RNA repeat, TO-PRO-1 dye displacement fluorescence. inhibition, % at 3 µM. 370,000 tested, 1.3% active. AID 651821;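 active means inhibition above the plate cutoff, the mean of all test compounds on that plate plus 3 SD, cut at about 35% in these data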;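 further: higher means more dye released from RNA so lower well fluorescence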
PG9 binder conf: PG9 antibody binding, confirmed | shares compounds with PG9 Ab binder | TR-FRET PG9 antibody binding, biochemical | inhibition, % at 6.7 µM | 1,500 tested, 90% active | AID 651571; in the data active means inhibition above about 9%
PGV04 Ab binding: binds control antibody PGV04 in PG9 binder counter-screen | shares compounds with PG9 Ab binder | TR-FRET PGV04 antibody-gp120 binding, biochemical | inhibition, % at 6.7 µM | 1,500 tested, 95% active | AID 651604; in the data active means inhibition above about 9.5%
PG9 bind DR: small molecules binding HIV-1 gp120 antibody PG9. shares compounds with PG9 Ab binder. TR-FRET PG9 antibody-gp120 binding inhibition. IC50, µM. 95 tested, under 10 active. AID 651848; in the data active means IC50 below about 10 µM
PGV04 DR counter: binds control antibody PGV04 in PG9 counter-screen; shares compounds with PG9 Ab binder; TR-FRET binding to control antibody PGV04; IC50, µM; 95 tested, 20% active; AID 651937
PG126 binding DR: PG126 binding, dose response counter-screen; AID 651939; TR-FRET binding to antibody PG126, counterscreen; shares compounds with PG9 Ab binder; IC50, µM; 95 tested, 20% active
A number is an active result; n = inactive; x = no result shown. This is a sample that favours compounds with a hit; in the whole collection about 2.6% have one here. Unless noted, no stated cut-off is given here; in the data, active means IC50 below about 9 µM; inactive means the rest.

SMILES	NR2E3 ag-1	NR2E3 ag-2	Rev-erbA mod	PG9 Ab binder	rCAG binder	PG9 binder conf	PGV04 Ab binding	others
Cc1ccc(NC(=O)CSc2nnnn2C)cc1S(=O)(=O)N1CCCCC1	x	n	n	n	n	x	x
CCn1c(=O)cc(SCC(=O)Nc2ccc(OC)c(OC)c2)c2ccccc21	n	n	n	n	n	x	x
Cc1ccc(NC(=O)CNC(=O)c2sc3ccccc3c2Cl)nc1	n	n	n	15.0	n	13.3	27.9
CCOc1ccc(/C=C(/NC(=O)c2ccc(Cl)cc2)C(=O)O)cc1OCC	n	n	n	n	n	x	x
CNC(=O)OCc1snc(-c2ccccc2)c1COC(=O)NC	x	n	n	n	n	x	x
COc1ccc(-c2noc(CCC(=O)NCC3CCCO3)n2)cc1OC (stereo not given)	n	n	n	11	n	n	n
Cc1cc(NS(=O)(=O)c2ccc(NC(=O)/C=C/c3ccccc3)cc2)no1	n	n	n	n	n	x	x
CCOC(=O)c1ccccc1NC(=O)/C=C/c1cc(OC)c(OC)c(OC)c1	n	n	n	22.1	n	19.1	23.8
Cc1cccc2cc(COC(=O)c3ccccc3)c(=O)[nH]c12	n	n	n	22.9	n	22.5	38.2
CN1CCN(CCCNC(=O)c2ccc3c(c2)N(Cc2ccc(F)cc2)CCS3)CC1	n	n	n	16.7	n	15.3	23.8
O=Cc1ccc(C(=O)OCC(=O)NC(=O)Nc2ccccc2F)cc1	x	n	x	x	x	x	x
COCc1cc(C)nc(SCC(=O)Nc2cccc(C)c2C)c1C#N	n	n	n	n	n	x	x
O=[N+]([O-])c1ccc(Oc2ccc(N=C=S)cc2)cc1	x	x	n	x	x	x	x
CCc1nc(SCC#N)c(C#N)cc1C	n	x	x	x	x	x	x
O=S(=O)(c1ccc(F)c(F)c1F)N1CCN(c2ncnc3sccc23)CC1	x	n	n	10.5	n	n	15.7
Cc1cc(-c2n[nH]c(=S)n2N=Cc2ccc(O)cc2)n[nH]1	x	x	n	x	n	x	x
CCOC(=O)Cn1c(=NC(=O)CSC(C)=O)sc2cc(F)ccc21	n	n	n	40	n	69	80
CCCCOc1ccc(S(=O)(=O)NNC(=O)c2cc3ccccc3o2)cc1	n	n	n	n	n	x	x
COc1ccc2nc(SCC(=O)NC3CC3)c(C#N)cc2c1	n	n	n	20.3	n	26.3	47.2
COc1ccc(C(=O)COC(=O)CCN=C2NS(=O)(=O)c3ccccc32)c(OC)c1	n	n	n	17	n	31	45
CSc1nc2sc3c(c2c(=S)[nH]1)CC(C)(C)OC3	x	n	n	12.3	n	44.0	73.2
CC(C)CNc1cccc2c1S(=O)(=O)N[C@@H](Cc1ccccc1)CO2	x	x	n	n	n	x	x
COc1ccc(CCC(=O)NNC(=O)Nc2ccccc2Cl)cc1	x	n	n	n	n	x	x
COc1ccc(NC(=O)c2c(NC(=O)CNCC(C)C)sc3c2CCC3)c(OC)c1	n	n	n	11.5	n	9.9	9.5	PG9 bind DR=n;PGV04 DR counter=n;PG126 binding DR=n
COc1ccc(C)cc1NC(=S)NNC(=O)c1ccccc1Cl	n	n	n	n	n	x	x
SMILES	NR2E3 ag-1	NR2E3 ag-2	Rev-erbA mod	PG9 Ab binder	rCAG binder	PG9 binder conf	PGV04 Ab binding	others
NC(=O)c1ccc(NC(=O)CNC(=O)c2sc3ccccc3c2Cl)cc1	n	n	n	18.4	n	22.0	27.9
C[N+]1(C)CCC(=C(c2ccccc2)c2ccccc2)CC1	n	n	n	n	n	x	x
COC(=O)c1cc2c(C)cc3ccc(C)cn3c-2c1C(=O)OC	n	n	n	11	n	17	22
C=CCSc1nnc(NC(=O)CSc2nc(CCC)cc(=O)[nH]2)s1	n	n	n	n	n	x	x
CC(=O)c1ccc(N2CCN(S(=O)(=O)c3ccc4c(c3)NC(=O)CC(=O)N4)CC2)cc1	n	n	n	13.0	n	17.4	29.5
Cc1cccc(C(=O)OCc2cc3ccccc3[nH]c2=O)c1	n	n	n	12.1	n	13.3	18.1
CCN(c1ccccc1)S(=O)(=O)c1ccc2[nH]cc(C(=O)N3CCOCC3)c(=O)c2c1	n	n	n	9.1	n	n	9.9
Cc1cc(C=O)c(C)n1-c1ccc(Oc2ccc([N+](=O)[O-])cn2)cc1	n	n	n	8.6	n	10.2	15.4
CCOC(=O)c1cc2c(c(CCO)n1)[C@H](CCO)N(S(=O)C(C)(C)C)C2 (stereo not given in full)	x	n	n	n	n	x	x
Fc1ccc2nc(-c3ccc(CN4CCC5(CC4)CNc4ccccc45)cc3)c(-c3ccccc3)nc2c1	x	x	n	n	n	x	x
N#Cc1c(-c2ccccc2)c(C#N)c2nc3ccccc3n2c1N	n	n	n	8.8	n	18	24
CCOc1ccc(C(=O)OCC(=O)NCCNC(=O)COC(=O)c2ccc(OCC)cc2)cc1	n	n	n	9.1	n	14	17
COc1cccc2c1C(=O)c1c(O)c3c(c(O)c1C2=O)C[C@@](O)(C(=O)CO)C[C@@H]3OC1C[C@H](N)[C@H](O)[C@H](C)O1 (stereo not given in full)	x	x	n	x	x	x	x
Cc1ccc2nc(SCC(=O)NCC3CCCO3)c(C#N)cc2c1 (stereo not given)	n	n	n	12.9	n	21.6	36.4
COC(=O)C1=C(C)N(Cc2ccc(Cl)cc2)C(=S)NC1c1ccccc1 (stereo not given)	x	x	n	n	n	x	x
CCOC(=O)Cn1c(=NC(=O)C(C)C)sc2c(C)cc(C)cc21	n	n	n	n	n	x	x
Cc1ccnc(N2CCC(C(=O)Nc3ccc4c(c3)CCC4)CC2)n1	n	n	n	37	n	44	61
COc1cc(OC)cc(C(=O)NC2CCSC2=O)c1 (stereo not given)	n	n	n	15	n	n	39
O=c1cc(-c2ccccc2)oc2cc(O)ccc12	x	n	n	n	n	x	x
CC(C)(C)c1ccc(CC(=O)N2CCC2(C)C(=O)NS(=O)(=O)c2ccc3c(c2)CCO3)cc1 (stereo not given)	x	n	n	n	n	x	x
CCOc1ccc2cc(C(=O)NCc3ccccc3)c(=N)oc2c1	n	n	n	39.9	n	15.4	n	PG9 bind DR=n;PGV04 DR counter=n;PG126 binding DR=n
Cc1cccc(NC(=O)CSc2nc3nc4c(cc3c(=O)n2-c2ccccc2)CCCC4)c1	n	n	n	29	n	25	39
CSc1ccccc1C(=O)OCC(=O)Nc1ccc(N2CCOCC2)cc1	x	n	n	n	n	x	x
